Test results as given in ChEMBL document CHEMBL4811308, “Design, synthesis and broad spectrum antibreast cancer activity of diarylindoles via induction of apoptosis in aggressive breast cancer cells” (Bioorg Med Chem, 2021).
Calls of active or inactive are those of the source. The calls are words filed in the database; no cut-off is given here.

What was measured:
[1] = tested on: MCF7; experiment: Cytotoxicity against human MCF7 cells assessed as reduction in cell viability incubated for 24 hrs by MTT assay; format: functional, cell-based; details: MCF7, 24 h
In short: (§1)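 MTT viability: cells seeded at 1 × 10^4/well, grown 24 h, then exposed to a concentration range of compound for 24 h. MTT (5 mg/mL stock) added for 3 h, formazan dissolved in DMSO, absorbance read at 540 nm.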

[2] = tested on: PC-3; experiment: Cytotoxicity against human PC-3 cells assessed as reduction in cell viability incubated for 24 hrs by MTT assay; format: functional, cell-based; details: PC-3, 24 h; in short: as §1
[3] = tested on: MDA-MB-231; experiment: Cytotoxicity against human MDA-MB-231 cells assessed as reduction in cell viability incubated for 24 hrs by MTT assay; format: functional, cell-based; details: MDA-MB-231, 24 h; in short: as §1
[4] = tested on: HEK293; experiment: Cytotoxicity against human HEK293 cells assessed as reduction in cell viability incubated for 24 hrs by MTT assay; format: cell-based; details: HEK293, 24 h; in short: as §1
[5] = target: Tubulin (Homo sapiens) (UniProt P68371+Q9H4B7+P0DPH7+P68366+Q13509+Q71U36+P04350+Q3ZCM7+P07437+P68363+Q9BQE3+Q6PEY2+Q13885+Q9BVA1+Q9BUF5); experiment: Induction of tubulin polymerization (unknown origin) at 10 uM incubated for 1 hr by spectrometric analysis; format: protein-complex assay

## COc1ccc2c(c1)cc(-c1cc(OC)c(OC)c(OC)c1)n2Cc1ccc(OCc2ccccc2)cc1
[1]
  IC50: > 30 µM
[2]
  IC50: > 30 µM
[3]
  IC50: > 30 µM

## COc1ccc2c(c1)c(Cc1ccc(OCc3ccccc3)cc1)c(-c1cc(OC)c(OC)c(OC)c1)n2Cc1ccc(OCc2ccccc2)cc1
[1]
  IC50: > 30 µM
[2]
  IC50: > 30 µM
[3]
  IC50: > 30 µM

## CC/C(=C(\c1ccccc1)c1ccc(OCCN(C)C)cc1)c1ccccc1 [TAMOXIFEN]
[1]
  IC50: 8.42 µM
[2]
  IC50: 15.8 µM
[4]
  IC50: 22.4 µM

## COc1ccc2c(c1)cc(-c1cc(OC)c(OC)c(OC)c1)n2Cc1ccccc1
[1]
  IC50: > 30 µM
[2]
  IC50: > 30 µM
[3]
  IC50: > 30 µM

## CC(=O)O[C@H]1C(=O)[C@@]2(C)[C@H]([C@H](OC(=O)c3ccccc3)[C@]3(O)C[C@H](OC(=O)[C@H](O)[C@@H](NC(=O)c4ccccc4)c4ccccc4)C(C)=C1C3(C)C)[C@]1(OC(C)=O)CO[C@@H]1C[C@@H]2O [PACLITAXEL]
[5]
  Activity: Active
[1]
  IC50: 0.48 µM
[2]
  IC50: 2.6 µM
[3]
  IC50: 1.6 µM
[4]
  IC50: 5.8 µM

## COc1ccc2c(c1)c(Cc1ccc(O)cc1)c(-c1cc(OC)c(OC)c(OC)c1)n2Cc1ccc(O)cc1
[1]
  IC50: > 30 µM
[2]
  IC50: > 30 µM
[3]
  IC50: > 30 µM

## COc1ccc2c(c1)cc(-c1cc(OC)c(OC)c(OC)c1)n2Cc1ccc(OCCN2CCCC2)cc1
[1]
  IC50: 5.08 µM
[2]
  IC50: 6.03 µM
[3]
  IC50: 12.4 µM

## COc1ccc2c(c1)cc(-c1cc(OC)c(OC)c(OC)c1)n2Cc1ccc(OCCN2CCCCC2)cc1
[1]
  IC50: 21.6 µM
[2]
  IC50: 21.8 µM
[3]
  IC50: > 30 µM

## CCOC(=O)COc1ccc(Cn2c(-c3cc(OC)c(OC)c(OC)c3)cc3cc(OC)ccc32)cc1
[1]
  IC50: > 30 µM
[2]
  IC50: > 30 µM
[3]
  IC50: > 30 µM

## COc1ccc(Cn2c(-c3cc(OC)c(OC)c(OC)c3)cc3cc(OC)ccc32)cc1
[1]
  IC50: > 30 µM
[2]
  IC50: > 30 µM
[3]
  IC50: > 30 µM

## CCN(CC)CCOc1ccc(Cn2c(-c3cc(OC)c(OC)c(OC)c3)cc3cc(OC)ccc32)cc1
[1]
  IC50: 29.8 µM
[2]
  IC50: 15 µM
[3]
  IC50: 13.2 µM

## COc1ccc2c(c1)cc(-c1cc(OC)c(OC)c(OC)c1)n2Cc1ccc(O)cc1
[1]
  IC50: > 30 µM
[2]
  IC50: > 30 µM
[3]
  IC50: 17.3 µM

## COc1ccc2c(c1)c(Cc1ccc(OCCN3CCCC3)cc1)c(-c1cc(OC)c(OC)c(OC)c1)n2Cc1ccc(OCCN2CCCC2)cc1
[1]
  IC50: 4.25 µM
[2]
  IC50: 7.48 µM
[3]
  IC50: 9.45 µM

## COc1ccc(Cc2c(-c3cc(OC)c(OC)c(OC)c3)n(Cc3ccc(OC)cc3)c3ccc(OC)cc23)cc1
[1]
  IC50: > 30 µM
[2]
  IC50: > 30 µM
[3]
  IC50: > 30 µM

## COc1ccc2c(c1)c(Cc1ccccc1)c(-c1cc(OC)c(OC)c(OC)c1)n2Cc1ccccc1
[1]
  IC50: > 30 µM
[2]
  IC50: > 30 µM
[3]
  IC50: > 30 µM

## COc1ccc2c(c1)cc(-c1cc(OC)c(OC)c(OC)c1)n2Cc1ccc(OC(C)CN(C)C)cc1 (stereo unspecified)
[1]
  IC50: 14.7 µM
[2]
  IC50: 13.3 µM
[3]
  IC50: 10.6 µM

## COc1ccc2c(c1)cc(-c1cc(OC)c(OC)c(OC)c1)n2Cc1ccc(OCCN(C)C)cc1
[1]
  IC50: 6.67 µM
[2]
  IC50: 6.87 µM
[3]
  IC50: 7.84 µM

## COc1ccc2[nH]c(-c3cc(OC)c(OC)c(OC)c3)cc2c1
[1]
  IC50: > 30 µM
[2]
  IC50: > 30 µM
[3]
  IC50: > 30 µM
